Reference: ChEMBL document CHEMBL1125110, “Synthesis and pharmacological studies of N-[4-[2-hydroxy-3-[[2-[4-(1H-imidazol-1-yl)phenoxy]ethyl]amino]propoxy]phenyl]methanesulfonamide, a novel antiarrhythmic agent with class II and class III activities” (J Med Chem, 1990)

What was measured:
[1] = species: Canis familiaris; assay: In vitro electrophysiological activity in isolated canine cardiac Purkinje fibers using standard microelectrode technique; format: functional, Canis lupus familiaris, Purkinje fiber
Summary of the method: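 Canine cardiac Purkinje fibers studied with standard intracellular microelectrodes. C20APD95 is the concentration raising action potential duration at 95% repolarization by 20% over control. Reported as the log mean of n experiments with the range.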

[2] = target: Beta-2 adrenergic receptor (Canis lupus familiaris, UniProt P54833); assay: In vitro Beta-2 adrenergic receptor affinity in partially purified membrane fractions from canine lung tissue using […]dihydroalprenolol (4.5 nM); format: cell membranes
Sequence of Beta-2 adrenergic receptor (P54833 whole entry): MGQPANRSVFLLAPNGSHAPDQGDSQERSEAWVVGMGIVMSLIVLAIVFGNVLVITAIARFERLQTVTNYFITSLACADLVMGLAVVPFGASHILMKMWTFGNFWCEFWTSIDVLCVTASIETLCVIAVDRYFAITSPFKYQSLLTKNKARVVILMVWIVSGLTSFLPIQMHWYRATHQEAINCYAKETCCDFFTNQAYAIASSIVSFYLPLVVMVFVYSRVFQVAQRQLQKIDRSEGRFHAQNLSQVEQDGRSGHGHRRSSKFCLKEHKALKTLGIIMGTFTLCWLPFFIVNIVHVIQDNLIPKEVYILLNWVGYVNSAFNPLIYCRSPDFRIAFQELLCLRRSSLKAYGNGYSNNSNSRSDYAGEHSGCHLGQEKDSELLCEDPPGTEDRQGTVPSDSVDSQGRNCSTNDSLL

[3] = species: Mustela putorius furo; assay: In vitro contractile function in isolated ferret papillary muscle at 10 uM.; format: functional, Muscle tissue
Summary of the method: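 Isolated ferret papillary muscle exposed to drug at 10 μM. Read-out is percent change in contractile force from the control value. Reported as the average of n experiments with the range.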

[4] = test system: Canis familiaris; assay: In vivo cardiac output in anesthetized dog at 30 mg/kg; format: functional, Canis lupus familiaris
Summary of the method: (§1)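 Pentobarbital-anesthetized mongrel dogs, 30 min stabilization. Cumulative iv doses of 3, 10 and 30 mg/kg, each over 5 min, monitored every 5 min for 15 min. Percent change ± SEM from control at 15 min after the 30 mg/kg dose; n = 4.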

[5] = test system: Canis familiaris; assay: In vivo heart rate in anesthetized dog at 30 mg/kg; format: functional, Canis lupus familiaris; summary of the method: as §1
[6] = test system: Canis familiaris; assay: In vivo PES efficacy in conscious dogs (iv); format: functional; conditions: Canis lupus familiaris, read-out: MED
Summary of the method: (§2)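 Mongrel dogs with surgically produced occlusion/reperfusion infarction, studied conscious 3–8 days later. Two control arrhythmias induced by programmed electrical stimulation before iv drug; SVT ended by burst pacing, VF by DC countershock. Counted effective if noninducible after drug.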

[7] = test system: Canis familiaris; assay: In vivo left ventricular contractility change in anesthetized dog at 30 mg/kg; format: functional, Canis lupus familiaris, Heart left ventricle; summary of the method: as §1
[8] = test system: Canis familiaris; assay: In vivo efficacy against halothane/epinephrine induced arrhythmias in 6 anesthetized dogs at 3 mg/kg; format: functional, Canis lupus familiaris
Summary of the method: (§3)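 Mongrel dogs under thiopental, ventilated with 1.5 vol% halothane in O2. After 15–30 min stabilization, drug given iv over 10 min. After 20 min equilibration, epinephrine infused at 1.5 µg/kg/min for 15 min. Effective if SVT/VF could not be induced.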

[9] = test system: Canis familiaris; assay: In vivo mean arterial pressure in anesthetized dog at 30 mg/kg; format: functional, Canis lupus familiaris, Artery; summary of the method: as §1
[10] = test system: Canis familiaris; assay: In vivo total peripheral resistance in anesthetized dog at 30 mg/kg; format: functional, Canis lupus familiaris; summary of the method: as §1
[11] = test system: Canis familiaris; assay: In vivo coronary flow in anesthetized dog at 30 mg/kg; format: functional, Canis lupus familiaris; summary of the method: as §1
[12] = test system: Canis familiaris; assay: In vivo PES efficacy in 9 conscious dogs (PES programmed electrical stimulation protocol); format: functional, Canis lupus familiaris; summary of the method: as §2
[13] = test system: Canis familiaris; assay: In vivo efficacy against halothane/epinephrine induced arrhythmias in 4 anesthetized dogs at 1 mg/kg; format: functional, Canis lupus familiaris; summary of the method: as §3
[14] = test system: Canis familiaris; assay: In vivo isoproterenol response in conscious dogs at 0.3 mg/kg; format: functional, Canis lupus familiaris
Summary of the method: (§4)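 Conscious mongrel dogs (n = 4) with lead II ECG. Isoproterenol given iv (0.04, 0.08, 0.16 µg/kg) before and after cumulative compound doses of 0.3–10.0 mg/kg. Percent change from the control heart-rate response to 0.08 µg/kg isoproterenol, ± SEM.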

[15] = test system: Canis familiaris; assay: In vivo isoproterenol response in conscious dogs at 1.0 mg/kg; format: functional, Canis lupus familiaris; summary of the method: as §4
[16] = test system: Canis familiaris; assay: In vivo isoproterenol response in conscious dogs at 3.0 mg/kg; format: functional, Canis lupus familiaris; summary of the method: as §4
[17] = test system: Canis familiaris; assay: In vivo efficacy against halothane/epinephrine induced arrhythmias in 4 anesthetized dogs at 3 mg/kg; format: functional, Canis lupus familiaris; summary of the method: as §3
[18] = test system: Canis familiaris; assay: In vivo isoproterenol response in conscious dogs at 10.0 mg/kg; format: functional, Canis lupus familiaris; summary of the method: as §4
[19] = species: Mustela putorius furo; assay: In vitro contractile function in isolated ferret papillary muscle at 10 uM; format: functional, Muscle tissue
Summary of the method: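 Isolated ferret papillary muscle; drug at 10 μM. Read-out is percent change in force of contraction from the control value. Value is the average of n experiments, with the range given.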

[20] = test system: Canis familiaris; assay: In vivo PES efficacy in 8 conscious dogs (PES programmed electrical stimulation protocol); format: functional, Canis lupus familiaris; summary of the method: as §2
[21] = target: Phosphodiesterase; PDE3 & PDE4 (Homo sapiens) (UniProt P27815+Q14432+Q08499+Q07343+Q13370+Q08493); assay: Inhibition of canine cardiac particulate cAMP phosphodiesterase; format: protein assay; conditions: Canis lupus familiaris; target entry is the homologue from another species; concentration not given here
Summary of the method: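 Particulate cAMP phosphodiesterase fraction from dog heart; inhibition measured at 100 μM.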

[22] = Compound was evaluated for half life; format: ADME
[23] = test system: Canis familiaris; assay: In vivo efficacy against halothane/epinephrine induced arrhythmias in 4 anesthetized dogs at 0.3 mg/kg; format: functional, Canis lupus familiaris; summary of the method: as §3
[24] = Bioavailability after oral administration of 3 mg/kg to dogs; format: ADME, organism-based, Canis lupus familiaris; conditions: dog, in vivo
[25] = test system: Canis familiaris; assay: In vivo efficacy against halothane/epinephrine induced arrhythmias in 8 anesthetized dogs at 1 mg/kg; format: functional, Canis lupus familiaris; summary of the method: as §3
[26] = test system: Canis familiaris; assay: In vivo efficacy against halothane/epinephrine induced arrhythmias in 2 anesthetized dogs at 0.3 mg/kg; format: functional, Canis lupus familiaris; summary of the method: as §3
[27] = Compound was evaluated for lethal dose in rats after intravenous administration; Range is 200-300 mg/kg; format: toxicity, organism-based; conditions: rat, in vivo

Row | SMILES | C20 APD95 [1] | IC50 [2] | Delta F [3] | CO [4] | HR [5] | minimal effective dose [6] | MAP [9] | TPR [10] | Coronary flow [11] | No. effective [13] | Response [14] | Response [15] | Response [16] | Response [18] | other results
1 | CCN(CC)CC(O)COc1ccc(NS(C)(=O)=O)cc1 (stereo not given) | 4.8 µM |  |  |  |  |  |  |  |  |  |  |  |  |  | 
2 | CN(c1ccc(OCC(O)CNCCOc2ccc(-n3ccnc3)cc2)cc1)S(C)(=O)=O.Cl.Cl (stereo not given) | 1.4 µM | > 100 µM | -15% |  |  |  |  |  |  |  |  |  |  |  | 
3 | CC(C)NCC(O)c1ccc(NS(C)(=O)=O)cc1 (racemic) [SOTALOL] | 18 µM |  |  | -61% | -51% | ~2 mg/kg | -42% | 78% | -51% | 4 | -72% | -42% | -79% |  | LV dP/dt [7]: -52%; No. effective [8]: 6; No. effective [12]: 7
4 | CS(=O)(=O)Nc1ccc(OC[C@H](O)CNCCOc2ccc(-n3ccnc3)cc2)cc1.Cl | 0.8 µM | > 100 µM |  |  |  |  |  |  |  | 1 | 40% | 62% | -6% | 41% | No. effective [17]: 1; Delta F [19]: 27%
5 | Cc1nccn1-c1ccc(OCCNCC(O)COc2ccc(N(C)S(C)(=O)=O)cc2)cc1 (stereo not given) | >30 µM | > 100 µM | -16% |  |  |  |  |  |  |  |  |  |  |  | 
6 | CCN(CC)CCOc1ccc(-n2ccnc2)cc1 | 3.4 µM |  |  |  |  |  |  |  |  |  |  |  |  |  | 
7 | CS(=O)(=O)Nc1ccc(OC[C@@H](O)CNCCOc2ccc(-n3ccnc3)cc2)cc1.Cl | 0.8 µM | 100 µM | 75% | -32% | -48% | ~0.4 mg/kg | -30% | 6% | -41% | 4 | 10% | -25% | -45% | -64% | LV dP/dt [7]: -28%; No. effective [20]: 7; inhibition [21]: 19%; half-life [22]: 3 h; No. effective [23]: 2
8 | CS(=O)(=O)Nc1ccc(OCC(O)CNCCOc2ccc(-n3ccnc3)cc2)cc1.Cl (stereo not given) | 0.4 µM | 47 µM |  | -28% | -49% | ~1 mg/kg | -25% | 3% | -29% |  | 30% | -0.75% | -74% | -78% | bioavailability [24]: 60%; LV dp/dt [7]: -38%; No. effective [25]: 6; No. effective [20]: 8; No. effective [26]: 0; Delta F [19]: 53%; LD50 [27]: 200 mg/kg
9 | CC(C)(COc1ccc(-n2ccnc2)cc1)NCC(O)COc1ccc(NS(C)(=O)=O)cc1.Cl.Cl (stereo not given) | 0.5 µM | 23 µM | 69% |  |  |  |  |  |  |  |  |  |  |  | 
10 | Cc1nccn1-c1ccc(OCCNCC(O)COc2ccc(NS(C)(=O)=O)cc2)cc1.O=P(O)(O)O (stereo not given) | 7.3 µM | 57 µM | 9% |  |  |  |  |  |  |  |  |  |  |  | 
